Results from ChEMBL document CHEMBL3608272, “Design, synthesis and anticancer properties of novel oxa/azaspiro[4,5]trienones as potent apoptosis inducers through mitochondrial disruption” (2015).
Blank lines part the entries; values can stand above or below the molecule they belong to. Activity calls are given as the source filed them. The calls are words filed in the database; no cut-off is given here.

How the values were obtained:
MCF7 [1] = test: Anti-proliferative activity against human MCF7 cells incubated for 48 hrs by SRB assay; type: functional; conditions: MCF7, 48 h
Procedure, shortened: (§1)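 SRB assay. Cells in DMEM with 10% FBS were seeded and grown 24 h at 37 °C in CO2. Compounds were diluted from a 10 mM DMSO stock to 1, 5 and 10 µM, with DMSO at most 0.1%, and exposed 48 h. Cells were fixed with 10% TCA for 60 min at 4 °C and stained 20 min at room temperature with 0.4% SRB in 1% acetic acid. Dye was eluted with 10 mM trizma base and absorbance read at 540 nm. Run in triplicate; GI50 given as mean ± SD of three determinations.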

DU-145 = test: Anti-proliferative activity against human DU145 cells incubated for 48 hrs by SRB assay; type: functional; conditions: DU-145, 48 h; procedure, shortened: as §1
A549 = test: Anti-proliferative activity against human A549 cells incubated for 48 hrs by SRB assay; type: functional; conditions: A549, 48 h
HepG2 = test: Anti-proliferative activity against human HepG2 cells incubated for 48 hrs by SRB assay; type: functional; conditions: HepG2, 48 h; procedure, shortened: as §1
MCF7 [2] = test: Induction of apoptosis in human MCF7 cells assessed as induction of caspase-9 activity at 1 uM incubated for 48 hrs by ELISA method relative to control; type: functional
Procedure, shortened: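 MCF-7 cells were treated for 48 h, pelleted, washed in PBS and lysed for 15 min. After centrifugation at 20,000 rpm for 15 min, caspase-9 activity in the supernatant was measured with a kit ELISA and expressed relative to untreated control. Mean ± SD of two experiments run in triplicate.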

MCF7 [3] = test: Induction of cell cycle arrest in human MCF7 cells assessed as accumulation at sub G1 phase at 0.5 uM incubated for 48 hrs by propidium iodide staining based flow cytometry (reference value: 2.75%); type: functional
Procedure, shortened: (§2)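 MCF-7 cells were treated 48 h, harvested, washed in PBS, fixed in ice-cold 70% ethanol and stained with propidium iodide. Phase distribution was measured by flow cytometry and compared with untreated cells.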

MCF7 [4] = test: Induction of cell cycle arrest in human MCF7 cells assessed as accumulation at sub G1 phase at 1 uM incubated for 48 hrs by propidium iodide staining based flow cytometry (reference value: 2.75%); type: functional; procedure, shortened: as §2
MCF7 [5] = test: Induction of cell cycle arrest in human MCF7 cells assessed as accumulation at G0/G1 phase at 0.5 uM incubated for 48 hrs by propidium iodide staining based flow cytometry (reference value: 77.79%); type: functional; procedure, shortened: as §2
MCF7 [6] = test: Induction of cell cycle arrest in human MCF7 cells assessed as accumulation at G0/G1 phase at 1 uM incubated for 48 hrs by propidium iodide staining based flow cytometry (reference value: 77.79%); type: functional; procedure, shortened: as §2
MCF7 [7] = test: Induction of cell cycle arrest in human MCF7 cells assessed as accumulation at S phase at 0.5 uM incubated for 48 hrs by propidium iodide staining based flow cytometry (reference value: 0.99%); type: functional; procedure, shortened: as §2
MCF7 [8] = test: Induction of cell cycle arrest in human MCF7 cells assessed as accumulation at S phase at 1 uM incubated for 48 hrs by propidium iodide staining based flow cytometry (reference value: 0.99%); type: functional; procedure, shortened: as §2
MCF7 [9] = test: Induction of cell cycle arrest in human MCF7 cells assessed as accumulation at G2/M phase at 0.5 uM incubated for 48 hrs by propidium iodide staining based flow cytometry (reference value: 11.98%); type: functional; procedure, shortened: as §2
MCF7 [10] = test: Induction of cell cycle arrest in human MCF7 cells assessed as accumulation at G2/M phase at 1 uM incubated for 48 hrs by propidium iodide staining based flow cytometry (reference value: 11.98%); type: functional; procedure, shortened: as §2
MCF7 [11] = test: Reduction in mitochondrial membrane potential in human MCF7 cells at 0.5 and 1 uM incubated for 48 hrs by JC1 dye staining based flow cytometry; type: functional, cell-based
Procedure, shortened: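 MCF-7 cells (1 × 10^6 per well) in six-well plates were treated 48 h, trypsinized, washed in PBS and stained with 5 µg/mL JC-1 for 15 min at 37 °C. Cells were rinsed three times, resuspended in prewarmed medium and analysed by flow cytometry in the FL1 and FL2 channels.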

MCF7 [12] = test: Induction of ROS generation in human MCF7 cells at 0.5 uM incubated for 48 hrs by DCFDA dye based flow cytometry (reference value: 1.2%); type: functional
MCF7 [13] = test: Induction of ROS generation in human MCF7 cells at 1 uM incubated for 48 hrs by DCFDA dye based flow cytometry (reference value: 1.2%); type: functional
MCF7 [14] = test: Induction of apoptosis in human MCF7 cells assessed as necrotic cells levels at 0.5 uM incubated for 48 hrs by Annexin V-FITC and propidium iodide staining based flow cytometry (reference value: 0.86%); type: functional
MCF7 [15] = test: Induction of apoptosis in human MCF7 cells assessed as necrotic cells levels at 1 uM incubated for 48 hrs by Annexin V-FITC and propidium iodide staining based flow cytometry (reference value: 0.86%); type: functional
MCF7 [16] = test: Induction of apoptosis in human MCF7 cells assessed as late apoptotic cells levels at 0.5 uM incubated for 48 hrs by Annexin V-FITC and propidium iodide staining based flow cytometry (reference value: 3.08%); type: functional
MCF7 [17] = test: Induction of apoptosis in human MCF7 cells assessed as late apoptotic cells levels at 1 uM incubated for 48 hrs by Annexin V-FITC and propidium iodide staining based flow cytometry (reference value: 3.08%); type: functional
MCF7 [18] = test: Induction of apoptosis in human MCF7 cells assessed as viable cells levels at 0.5 uM incubated for 48 hrs by Annexin V-FITC and propidium iodide staining based flow cytometry (reference value: 92.5%); type: functional
MCF7 [19] = test: Induction of apoptosis in human MCF7 cells assessed as viable cells levels at 1 uM incubated for 48 hrs by Annexin V-FITC and propidium iodide staining based flow cytometry (reference value: 92.5%); type: functional
MCF7 [20] = test: Induction of apoptosis in human MCF7 cells assessed as early apoptotic cells levels at 0.5 uM incubated for 48 hrs by Annexin V-FITC and propidium iodide staining based flow cytometry (reference value: 3.57%); type: functional
MCF7 [21] = test: Induction of apoptosis in human MCF7 cells assessed as early apoptotic cells levels at 1 uM incubated for 48 hrs by Annexin V-FITC and propidium iodide staining based flow cytometry (reference value: 3.57%); type: functional
MCF7 [22] = test: Induction of apoptosis in human MCF7 cells assessed as increase in p53 protein levels at 1 uM incubated for 48 hrs by Western blot method; type: functional, cell-based
Procedure, shortened: (§3)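 MCF-7 cells were treated for 48 h and lysed in ice-cold RIPA buffer with PMSF, aprotinin, leupeptin, pepstatin and NaF. Protein was quantified by Bradford, and 50 µg per lane was run on 12% SDS-PAGE and transferred to PVDF. Membranes were blocked 2 h in TBST with 5% blocking powder, probed with primary antibody overnight and HRP secondary for 1 h at room temperature, then detected by chemiluminescence.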

MCF7 [23] = test: Induction of apoptosis in human MCF7 cells assessed as increase in p21 protein levels at 1 uM incubated for 48 hrs by Western blot method; type: functional, cell-based; procedure, shortened: as §3
MCF7 [24] = test: Induction of apoptosis in human MCF7 cells assessed as increase in p27 protein levels at 1 uM incubated for 48 hrs by Western blot method; type: functional, cell-based; procedure, shortened: as §3
MCF7 [25] = test: Induction of apoptosis in human MCF7 cells assessed as increase in Bax protein levels at 1 uM incubated for 48 hrs by Western blot method; type: functional, cell-based; procedure, shortened: as §3
MCF7 [26] = test: Induction of apoptosis in human MCF7 cells assessed as reduction in Bcl2 protein levels at 1 uM incubated for 48 hrs by Western blot method; type: functional, cell-based; procedure, shortened: as §3

Compound: CN1C(=O)C(c2ccc(C#N)cc2)=C(c2ccccc2)C12C=CC(=O)C=C2
GI50 (MCF7 [1]): 13.6 µM
GI50 (DU-145): 11.6 µM
GI50 (A549): 25.4 µM
GI50 (HepG2): 16.6 µM

Compound: COc1ccc(C2=C(c3ccccc3)C3(C=CC(=O)C=C3)N(C)C2=O)cc1
GI50 (MCF7 [1]): 45.4 µM
GI50 (DU-145): 55.7 µM
GI50 (A549): 98 µM
GI50 (HepG2): 61.7 µM

Compound: CN1C(=O)C(c2ccc(C=O)cc2)=C(c2ccccc2)C12C=CC(=O)C=C2
GI50 (MCF7 [1]): 11.1 µM
GI50 (DU-145): 18.2 µM
GI50 (A549): 36.2 µM
GI50 (HepG2): 12.7 µM

Compound: CSc1ccc(C2=C(c3ccccc3)C3(C=CC(=O)C=C3)N(C)C2=O)cc1
GI50 (MCF7 [1]): 15.8 µM
GI50 (DU-145): 26.4 µM
GI50 (A549): 50.4 µM
GI50 (HepG2): 18.7 µM

Compound: CN1C(=O)C(c2ccoc2)=C(c2ccccc2)C12C=CC(=O)C=C2
GI50 (MCF7 [1]): 52.7 µM
GI50 (DU-145): 91.2 µM
GI50 (A549): 126 µM
GI50 (HepG2): 62.8 µM

Stronger by GI50 (MCF7 [1]), values ahead:

GI50 (MCF7 [1]): 2.4 µM
GI50 (DU-145): 6.3 µM
GI50 (A549): 17.3 µM
GI50 (HepG2): 6.12 µM
Compound: CN1C(=O)C(c2cccc3ccccc23)=C(c2ccccc2)C12C=CC(=O)C=C2

GI50 (MCF7 [1]): 1 µM
GI50 (DU-145): 1.9 µM
GI50 (A549): 4 µM
GI50 (HepG2): 1.5 µM
Compound: O=C1C=CC2(C=C1)OC(=O)C(c1ccc([N+](=O)[O-])cc1)=C2c1ccccc1
fold change (FC) (MCF7 [2]): 2
Activity (MCF7 [3]): 4.38%
Activity (MCF7 [4]): 3.69%
Activity (MCF7 [5]): 84.21%
Activity (MCF7 [6]): 89.15%
Activity (MCF7 [7]): 0.34%
Activity (MCF7 [8]): 1.75%
Activity (MCF7 [9]): 3.35%
Activity (MCF7 [10]): 0.76%
inhibition (MCF7 [11]): Active
Activity (MCF7 [12]): 30.4%
Activity (MCF7 [13]): 78.5%
Activity (MCF7 [14]): 1.96%
Activity (MCF7 [15]): 3.77%
Activity (MCF7 [16]): 6.76%
Activity (MCF7 [17]): 28.87%
Activity (MCF7 [18]): 85.41%
Activity (MCF7 [19]): 57.24%
Activity (MCF7 [20]): 5.87%
Activity (MCF7 [21]): 10.13%
Activity (MCF7 [22]): Active
Activity (MCF7 [23]): Active
Activity (MCF7 [24]): Active
Activity (MCF7 [25]): Active
Activity (MCF7 [26]): Active

GI50 (MCF7 [1]): 8 µM
GI50 (DU-145): 19.3 µM
GI50 (A549): 24.4 µM
Compound: CC/C(=C(\c1ccccc1)c1ccc(OCCN(C)C)cc1)c1ccccc1 [TAMOXIFEN]

GI50 (MCF7 [1]): 4.2 µM
GI50 (DU-145): 9 µM
GI50 (A549): 18.8 µM
GI50 (HepG2): 7.2 µM
Compound: CN1C(=O)C(c2cc3ccccc3s2)=C(c2ccccc2)C12C=CC(=O)C=C2

GI50 (MCF7 [1]): 7.6 µM
GI50 (DU-145): 11.5 µM
GI50 (A549): 13.6 µM
GI50 (HepG2): 7.7 µM
Compound: CN1C(=O)C(c2ccc(CO)cc2)=C(c2ccccc2)C12C=CC(=O)C=C2

GI50 (MCF7 [1]): 8.2 µM
GI50 (DU-145): 15.5 µM
GI50 (A549): 22.5 µM
GI50 (HepG2): 9.2 µM
Compound: CN1C(=O)C(c2ccccc2)=C(c2ccccc2)C12C=CC(=O)C=C2

GI50 (MCF7 [1]): 3.5 µM
GI50 (DU-145): 4.8 µM
GI50 (A549): 6.3 µM
GI50 (HepG2): 6.3 µM
Compound: O=C1C=CC2(C=C1)OC(=O)C(c1ccc(C(=O)O)cc1)=C2c1ccccc1
